Test results from ChEMBL document CHEMBL1152370, “N-(4-Fluorobenzyl)-3-hydroxy-9,9-dimethyl-4-oxo-6,7,8,9-tetrahydro-4H-pyrazino[1,2-a]pyrimidine-2-carboxamides a novel class of potent HIV-1 integrase inhibitors” (Bioorg Med Chem Lett, 2009).

Columns and labels:
[1] = target: Human immunodeficiency virus type 1 integrase (Human immunodeficiency virus 1, UniProt Q7ZJM1); assay: Inhibition of HIV1 recombinant integrase strand transfer activity treated after enzyme assembly and washing
[2] = tested on: Human immunodeficiency virus 1; assay: Antiviral activity against HIV1 3B infected in human MT4 cells assessed as inhibition of viral spread in presence of 10% heat inactivated fetal bovine serum; format: functional; conditions: Human immunodeficiency virus 1, 3B, read-out: CIC95
Method in brief: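 Spread assay of HIV-1 IIIB infection in MT-4 human T-lymphoid cell culture with 10% heat-inactivated fetal bovine serum. The value is the 95% inhibitory concentration (CIC95) for blocking the spread of infection. SD was always ±10% of the value.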

[3] = tested on: Human immunodeficiency virus 1; assay: Antiviral activity against HIV1 3B infected in human MT4 cells assessed as inhibition of viral spread in presence of 50% normal human serum; format: functional; conditions: Human immunodeficiency virus 1, 3B, read-out: CIC95
Method in brief: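 Spread assay of HIV-1 IIIB infection in MT-4 human T-lymphoid cell culture with 50% normal human serum. The value is the CIC95, the 95% inhibitory concentration for blocking the spread of infection. SD was always ±10% of the value.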

[4] = Plasma clearance in rat; format: ADME, organism-based
[5] = Bioavailability in rat; format: ADME, organism-based; conditions: in vivo

Human immunodeficiency virus type 1 integrase, sequence (Q7ZJM1 whole entry): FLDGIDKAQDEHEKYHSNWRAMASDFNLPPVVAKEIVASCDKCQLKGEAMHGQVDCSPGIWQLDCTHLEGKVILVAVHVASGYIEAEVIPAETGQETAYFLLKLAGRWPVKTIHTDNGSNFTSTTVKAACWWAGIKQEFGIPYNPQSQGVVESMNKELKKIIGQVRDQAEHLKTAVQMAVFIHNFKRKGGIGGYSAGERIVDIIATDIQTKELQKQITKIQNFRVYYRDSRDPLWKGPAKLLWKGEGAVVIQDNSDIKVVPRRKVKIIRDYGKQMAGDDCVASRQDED

Compound	IC50 [1] [nM]	clearance [4] [mL/min/kg]	bioavailability [5] [%]	IC95 [2] [µM]	IC95 [3] [µM]
CC1(C)c2nc(C(=O)NCc3ccc(F)cc3)c(O)c(=O)n2CCN1CCN1CCOCC1	3			0.5	1
Cn1cnc(CN2CCn3c(nc(C(=O)NCc4ccc(F)cc4)c(O)c3=O)C2(C)C)n1	25			0.031	0.062
Cc1nc(CN2CCn3c(nc(C(=O)NCc4ccc(F)cc4)c(O)c3=O)C2(C)C)no1	6			0.015	0.062
Cn1nnnc1CN1CCn2c(nc(C(=O)NCc3ccc(F)cc3)c(O)c2=O)C1(C)C	5			0.015	0.062
CC1(C)c2nc(C(=O)NCc3ccc(F)cc3)c(O)c(=O)n2CCN1CCc1ccccn1	12			0.25	1
CCN(CC)CCN1CCn2c(nc(C(=O)NCc3ccc(F)cc3)c(O)c2=O)C1(C)C	76			0.625	0.625
Cc1cc(CN2CCn3c(nc(C(=O)NCc4ccc(F)cc4)c(O)c3=O)C2(C)C)on1	62			0.031	0.125
Cc1noc(CN2CCn3c(nc(C(=O)NCc4ccc(F)cc4)c(O)c3=O)C2(C)C)n1	13			0.015	0.062
CC1(C)c2nc(C(=O)NCc3ccc(F)cc3)c(O)c(=O)n2CCN1Cc1ccccn1	9			0.031	0.125
Cn1ccc(CN2CCn3c(nc(C(=O)NCc4ccc(F)cc4)c(O)c3=O)C2(C)C)n1	9			0.031	0.125
Cc1nnc(CN2CCn3c(nc(C(=O)NCc4ccc(F)cc4)c(O)c3=O)C2(C)C)o1	5			0.007	0.062
Cn1cc(CN2CCn3c(nc(C(=O)NCc4ccc(F)cc4)c(O)c3=O)C2(C)C)nn1	2			0.031	0.062
CC1(C)c2nc(C(=O)NCc3ccc(F)cc3)c(O)c(=O)n2CCN1CC(=O)N1CCCC1	7			0.031	0.25
CN1CCN(C(=O)CN2CCn3c(nc(C(=O)NCc4ccc(F)cc4)c(O)c3=O)C2(C)C)CC1	21			0.062	0.125
Cn1nncc1CN1CCn2c(nc(C(=O)NCc3ccc(F)cc3)c(O)c2=O)C1(C)C	6			0.015	0.125
CC1(C)c2nc(C(=O)NCc3ccc(F)cc3)c(O)c(=O)n2CCN1Cc1cnccn1	6			0.031	0.125
CC1(C)c2nc(C(=O)NCc3ccc(F)cc3)c(O)c(=O)n2CCN1CC(=O)N1CCOCC1	7			0.062	0.25
CN(C)[C@@H]1CCCn2c1nc(C(=O)NCc1ccc(F)cc1)c(O)c2=O	69				
CC1(C)c2nc(C(=O)NCc3ccc(F)cc3)c(O)c(=O)n2CCN1Cc1ccccc1	5			0.125	0.25
Cc1cnc(CN2CCn3c(nc(C(=O)NCc4ccc(F)cc4)c(O)c3=O)C2(C)C)o1	8			0.015	0.062
Cc1nnc(C(=O)NC(C)(C)c2nc(C(=O)NCc3ccc(F)cc3)c(O)c(=O)n2C)o1 [RALTEGRAVIR POTASSIUM]				0.019	0.031

Continued, in another order:

IC50 [1] [nM]	clearance [4] [mL/min/kg]	bioavailability [5] [%]	Compound	IC95 [2] [µM]	IC95 [3] [µM]
2			CC1(C)c2nc(C(=O)NCc3ccc(F)cc3)c(O)c(=O)n2CCN1Cc1nnn[nH]1	0.5	1
6			Cn1nnc(CN2CCn3c(nc(C(=O)NCc4ccc(F)cc4)c(O)c3=O)C2(C)C)n1	0.007	0.031
15			CCNC(=O)N1CCn2c(nc(C(=O)NCc3ccc(F)cc3)c(O)c2=O)C1(C)C	0.5	
16			CC1(C)NCCn2c1nc(C(=O)NCc1ccc(F)cc1)c(O)c2=O	0.125	0.166
8			CN(C)S(=O)(=O)N1CCn2c(nc(C(=O)NCc3ccc(F)cc3)c(O)c2=O)C1(C)C	1	
21			CNC(=O)CN1CCn2c(nc(C(=O)NCc3ccc(F)cc3)c(O)c2=O)C1(C)C	0.062	0.125
8			CN(C)C(=O)CN1CCn2c(nc(C(=O)NCc3ccc(F)cc3)c(O)c2=O)C1(C)C	0.062	0.125
5			CC1(C)NC(=O)Cn2c1nc(C(=O)NCc1ccc(F)cc1)c(O)c2=O	> 1	> 1
21			CC1(C)c2nc(C(=O)NCc3ccc(F)cc3)c(O)c(=O)n2CCN1Cc1nnco1	0.015	0.062
10			CC1(C)c2nc(C(=O)NCc3ccc(F)cc3)c(O)c(=O)n2CCN1S(C)(=O)=O	1	
30			CN1Cn2c(nc(C(=O)NCc3ccc(F)cc3)c(O)c2=O)C1(C)C	0.5	1
7			CC1(C)c2nc(C(=O)NCc3ccc(F)cc3)c(O)c(=O)n2CCN1Cc1cn[nH]c1	0.062	1
5			CC(=O)N1CCn2c(nc(C(=O)NCc3ccc(F)cc3)c(O)c2=O)C1(C)C	1	
4			CC1(C)c2nc(C(=O)NCc3ccc(F)cc3)c(O)c(=O)n2CCN1Cc1cnco1	0.031	0.125
7			Cn1nccc1CN1CCn2c(nc(C(=O)NCc3ccc(F)cc3)c(O)c2=O)C1(C)C	0.031	0.125
5			CC1(C)c2nc(C(=O)NCc3ccc(F)cc3)c(O)c(=O)n2CCN1CC(N)=O	0.125	0.25
6	10	57	CN1CCn2c(nc(C(=O)NCc3ccc(F)cc3)c(O)c2=O)C1(C)C	0.125	0.25
3			CC1(C)c2nc(C(=O)NCc3ccc(F)cc3)c(O)c(=O)n2CCN1Cc1cocn1	0.031	0.093
5			CC1(C)c2nc(C(=O)NCc3ccc(F)cc3)c(O)c(=O)n2CCN1Cc1ccn[nH]1	0.062	0.25
62			CN(C)CCN1CCn2c(nc(C(=O)NCc3ccc(F)cc3)c(O)c2=O)C1(C)C	1.25	1.25
6			CC1(C)c2nc(C(=O)NCc3ccc(F)cc3)c(O)c(=O)n2CCN1Cc1cnn[nH]1	0.031	0.125
7			CC1(C)NS(=O)(=O)Cn2c1nc(C(=O)NCc1ccc(F)cc1)c(O)c2=O	5	> 10
8			CC1(C)c2nc(C(=O)NCc3ccc(F)cc3)c(O)c(=O)n2CCN1CC(=O)O	0.5	1
20			CC1(C)NCCCn2c1nc(C(=O)NCc1ccc(F)cc1)c(O)c2=O	0.5	0.25
32			CC1(C)NC(=O)n2c1nc(C(=O)NCc1ccc(F)cc1)c(O)c2=O	> 1	> 1
6			CN(C)C(=O)C(=O)N1CCn2c(nc(C(=O)NCc3ccc(F)cc3)c(O)c2=O)C1(C)C	1	
9			CC1(C)c2nc(C(=O)NCc3ccc(F)cc3)c(O)c(=O)n2CCN1Cc1cscn1	0.015	0.125
